# Results published in ChEMBL document CHEMBL5104115, “Design, synthesis of novel triptolide-glucose conjugates targeting glucose Transporter-1 and their selective antitumor effect” (Eur J Med Chem, 2022).
# The source made the active and inactive calls. No cut-off for these calls is given here.
# Assays:
# NCI-H460 [1] = assay: Cytotoxicity against human NCI-H460 cells incubated for 72 hrs by MTT assay; assay type: functional, cell-based; settings: NCI-H460, 72 h
# How it was run: (§1)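 Cells seeded at 4000/well, incubated overnight, then exposed to a range of concentrations, or DMSO vehicle, for 72 h. MTT (5 mg/mL solution) added for 4 h and formazan dissolved in DMSO. Absorbance read at 570 nm, and IC50 derived from the curves. Tumor lines were grown in RPMI 1640; HUVEC, HaCaT and LO2 were grown in DMEM, each with 10% FBS at 37 °C and 5% CO2.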
# [2] = Cytotoxicity against HUVEC incubated for 72 hrs by MTT assay; assay type: toxicity, cell-based; settings: human, HUVEC cells; how it was run: as §1
# [3] = Half life in NCI-H1975 tumor bearing nude mouse model serum at 1 mg/kg, iv; assay type: ADME, organism-based
# NCI-H460 [4] = assay: Induction of apoptosis in human NCI-H460 cells assessed as viable cells at 1 uM measured after 48 hrs by Annexin V-FITC/PI staining method (reference value: 86.7%); assay type: functional; settings: read-out: Activity
# NCI-H460 [5] = assay: Induction of apoptosis in human NCI-H460 cells assessed as late apoptotic cells at 1 uM measured after 48 hrs by Annexin V-FITC/PI staining method (reference value: 8.47%); assay type: functional
# NCI-H1975 [6] = assay: Cytotoxicity against Glut1 knocked down human NCI-H1975 cells transfected with KD1 assessed as decrease in cell viability incubated for 72 hrs by MTT assay; assay type: functional, cell-based; settings: NCI-H1975, 72 h
# How it was run: (§2)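 Stable Glut-1 knockdown (KD1, KD2, vector KD V) or overexpression (OE, vector OE V) NCI-H1975 cells made by 12 h lentiviral infection, 72 h culture, then 14 days puromycin selection; Glut-1 confirmed by Western blot. Cells seeded at 4000/well overnight, dosed over a concentration range or DMSO for 72 h. MTT read at 570 nm; IC50 from ≥3 replicates.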
# [7] = Toxicity in BALB/c nude mouse xenografted with human NCI-H1975 cells assessed as morphological changes in testis at 1 mg/kg administered ip, qd for 2 weeks; settings: in vivo, 336 h
# NCI-H1975 [8] = assay: Cytotoxicity against Glut1 knocked down human NCI-H1975 cells transfected with KDV assessed as decrease in cell viability incubated for 72 hrs by MTT assay; assay type: functional, cell-based; settings: NCI-H1975, 72 h; how it was run: as §2
# [9] = Cytotoxicity against HUVEC transfected with OE overexpressing Glut1assessed as decrease in cell viability incubated for 72 hrs by MTT assay; assay type: toxicity, cell-based; settings: human, HUVEC cells transfected with OE overexpressing Glut1
# How it was run: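 HUVEC kept in DMEM with 10% FBS, made to overexpress Glut-1 (OE) or carry vector (OE V) by lentiviral infection and puromycin selection for 14 days, with Western blot check. Seeded at 4000 cells/well, treated over a concentration range or DMSO for 72 h, then MTT at 570 nm. IC50 taken from at least three replicates.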
# NCI-H460 [10] = assay: Induction of apoptosis in human NCI-H460 cells assessed as early apoptotic cells at 20 uM measured after 48 hrs by Annexin V-FITC/PI staining method (reference value: 3.26%); assay type: functional
# [11] = Toxicity in BALB/c nude mouse xenografted with human NCI-H1975 cells assessed as irregular spermatogenic tubules at 2 mg/kg administered ip, qd for 2 weeks; settings: in vivo, 336 h
# [12] = Toxicity in BALB/c nude mouse xenografted with human NCI-H1975 cells assessed as morphological change in kidney at 1 to 2 mg/kg administered ip, qd for 2 weeks; settings: in vivo, 336 h
# [13] = Stability in mouse serum assessed as unchanged fraction measured after 72 hrs by HPLC analysis relative to control; assay type: ADME, cell-free; settings: read-out: Stability
# How it was run: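 15 µM test agent incubated with human or mouse serum at 37 °C for 0, 0.5, 1, 8, 12, 18, 60 and 72 h. Samples stored at −80 °C, protein precipitated with 200 µL methanol, vortexed and sonicated 5 min. Intact agent and released triptolide measured by HPLC at 220 nm, in duplicate.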
# [14] = Drug distribution in NCI-H1975 tumor bearing nude mouse model assessed as tumor to heart ratio of triptolide metabolite at 2 mg/kg, iv by LC-MS analysis; assay type: ADME, organism-based; settings: in vivo
# How it was run: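 NCI-H1975 xenograft mice, tumors about 500 mm3, 3 per group, fasted 12 h with water available. Given 2 mg/kg iv and sacrificed 1 h later. Heart, liver, lung, kidney and tumor weighed and flash-frozen. 1.0 g tissue homogenized in 2.0 mL saline, methanol-precipitated, reconstituted. Parent, triptolide succinate and triptolide measured by LC-MS; tumor/organ ratios calculated.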
# NCI-H460 [15] = assay: Induction of apoptosis in human NCI-H460 cells assessed as late apoptotic cells at 50 uM measured after 48 hrs by Annexin V-FITC/PI staining method (reference value: 8.47%); assay type: functional
# NCI-H460 [16] = assay: Induction of apoptosis in human NCI-H460 cells assessed as early apoptotic cells at 1 uM measured after 48 hrs by Annexin V-FITC/PI staining method (reference value: 3.26%); assay type: functional
# [17] = Toxicity in BALB/c nude mouse xenografted with human NCI-H1975 cells assessed as reduction of cytoplasmic vacuoles at 2 mg/kg administered ip, qd for 2 weeks; settings: in vivo, 336 h
# NCI-H1975 [18] = assay: Cytotoxicity against human NCI-H1975 cells transfected with OE overexpressing Glut1assessed as decrease in cell viability incubated for 72 hrs by MTT assay; assay type: functional, cell-based; settings: NCI-H1975, 72 h; how it was run: as §2
# NCI-H460 [19] = assay: Induction of mitochondrial membrane potential loss in human NCI-H460 cells by flow cytometric analysis; assay type: functional, cell-based
# How it was run: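 Treated NCI-H460 cells suspended in 1% BSA DPBS and stained with TMRE (from a 1 mM stock) for 20 min in the dark. Cells then washed and resuspended in 1% BSA DPBS. Relative TMRE fluorescence intensity taken as the readout of membrane potential.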
# [20] = Toxicity in BALB/c nude mouse xenografted with human NCI-H1975 cells assessed as reduction of cytoplasmic nuclei at 2 mg/kg administered ip, qd for 2 weeks; settings: in vivo, 336 h
# NCI-H460 [21] = assay: Induction of apoptosis in human NCI-H460 cells assessed as necrotic cells at 50 uM measured after 48 hrs by Annexin V-FITC/PI staining method (reference value: 1.62%); assay type: functional
# [22] = AUC (0 to 3 hrs) in NCI-H1975 tumor bearing nude mouse model serum at 1 mg/kg, iv; assay type: ADME, organism-based; parameters: time < 3 hr, dose 1 mg/kg, route iv
# MDA-MB-231 = assay: Cytotoxicity against human MDA-MB-231 cells incubated for 72 hrs by MTT assay; assay type: functional, cell-based; settings: MDA-MB-231, 72 h; how it was run: as §1
# [23] = Toxicity in BALB/c nude mouse xenografted with human NCI-H1975 cells assessed as degeneration of inter tube connective tissue at 2 mg/kg administered ip, qd for 2 weeks; settings: in vivo, 336 h
# NCI-H1975 [24] = assay: Antitumor activity against human NCI-H1975 cells xenografted in BALB/c nude mouse assessed as tumor growth inhibition at 1 mg/kg, ip, qd for 2 weeks relative to control; settings: NCI-H1975, 336 h, read-out: TGI
# [25] = MRT (0 to 3 hrs) in NCI-H1975 tumor bearing nude mouse model serum at 1 mg/kg, iv; assay type: ADME, organism-based
structure (smiles),measurement,setting,value
CC(C)[C@]12O[C@H]1[C@@H]1O[C@]13[C@]1(O[C@H]1C[C@H]1C4=C(CC[C@@]13C)C(=O)OC4)[C@@H]2OC(=O)CCC(=O)O[C@H]1C(O)O[C@H](CO)[C@@H](O)[C@@H]1O (stereo partly specified),IC50,NCI-H460 [1],0.87 µM
same,IC50 at 72 h,[2],8.55 µM
same,half-life,[3],19.2 min
same,viability at 1 µM,NCI-H460 [4],84.6%
same,Activity,NCI-H460 [5],7.68%
same,IC50,NCI-H1975 [6],7.01 µM
same,Activity,[7],Non-Toxic
same,IC50,NCI-H1975 [8],2.87 µM
same,IC50 at 72 h,[9],3.17 µM
same,Activity,NCI-H460 [10],35.1%
same,Activity,[11],Toxic
same,Activity,[12],Non-Toxic
same,remaining at 72 h,[13],66%
same,Ratio,[14],7.3
same,Activity,NCI-H460 [15],21.4%
same,Activity,NCI-H460 [16],7.09%
same,Activity,[17],Toxic
same,IC50,NCI-H1975 [18],2.44 µM
same,Activity,NCI-H460 [19],Active
same,Activity,[20],Toxic
same,Activity,NCI-H460 [21],5.77%
same,AUC(0-t) at 3 h,[22],83.6 µM·h
same,IC50,MDA-MB-231,1.97 µM
same,Activity,[23],Toxic
same,inhibition in vivo at 1 mg/kg,NCI-H1975 [24],75.4%
same,MRT last,[25],33.6 min
